The test system of data set [1] is Quadruplex DNA. In words: Stabilization of 5'-FAM and 3'-TAMRA labelled c-Myc G4-quadruplex Pu24T DNA (unknown origin) assessed as increase in thermal stability of DNA structure at 5 to 40 equiv. by FRET melting assay. To be noted: dose 5-40 equiv.
The subject of data set [2] is Quadruplex DNA. Description: Stabilization of fluorescently labelled c-Myc G4-quadruplex Pu22 DNA (unknown origin) assessed as increase in thermal stability of DNA structure at 5 to 40 equiv. by FRET melting assay. In kind it is nucleic-acid assay. Particulars: dose 5-40 equiv. The gist of the method: (§1)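 Pu22 (FAM/TAMRA, 0.2 μM), folded in 10 mM lithium cacodylate pH 7.4, 2 mM KCl, 98 mM LiCl. Ligand at 5, 10, 25 or 40 equivalents. Heated 10–95 °C; donor emission at 516 nm (excitation 492 nm) normalized. Tm taken at 0.5 normalized emission; ΔTm is Tm with ligand minus Tm without ligand. Duplicate wells.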

Data set [3] concerns Quadruplex DNA. Description: Stabilization of G4-quadruplex PEPu24T DNA (unknown origin) assessed as inhibition of Taq DNA polymerase activity by measuring reduction in full length DNA product at 0.048 to 6 uM pretreated for 10 mins followed by incubation with dNTPs for 15 mins by PAGE analysis. Format: nucleic-acid assay. To be noted: dose 0.048-6 µM, time 25.0 min. The gist of the method: (§2)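 Template made by annealing TET-labelled 25 nt primer (1 μM final) to PEPu24T (1.25 μM final) in 100 mM KCl. Reaction: 40 nM template, Taq buffer pH 8.8 with 50 mM KCl, 25 mM MgCl2, 0.05 U Taq. Compound preincubated on ice 10 min; dNTPs (100 μM) added, 37 °C 15 min. Denaturing 12% urea/formamide PAGE; full-length product expressed as % of no-compound sample; SD of ≥2 independent experiments.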

A short description of data set [4]: Stabilization of double stranded PEPu24T mut DNA (unknown origin) assessed as inhibition of Taq DNA polymerase activity by measuring reduction in full length DNA product at 6 uM pretreated for 10 mins followed by incubation with dNTPs for 15 mins by PAGE analysis. Particulars: time 25.0 min. The gist of the method:
(§3)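 Non-G4 control template: TET-labelled 25 nt primer (1 μM final) annealed to mutated PEPu24T mut (1.25 μM final) in 100 mM KCl. 40 nM template, Taq buffer pH 8.8, 25 mM MgCl2, 0.05 U Taq. Compound on ice 10 min, then 100 μM dNTPs at 37 °C 15 min. Denaturing PAGE; full-length product as % of no-compound sample.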

The test system of data set [5] is Quadruplex DNA. In words: Stabilization of G4-quadruplex PEPu24T DNA (unknown origin) assessed as inhibition of Taq DNA polymerase activity by measuring reduction in full length DNA product at 0.048 uM pretreated for 10 mins followed by incubation with dNTPs for 15 mins by PAGE analysis. Format: nucleic-acid assay. Particulars: time 25.0 min. The gist of the method:
as §2

Data set [6] relates to Quadruplex DNA. In words: Stabilization of fluorescently labelled G4-quadruplex 21G DNA (unknown origin) assessed as increase in thermal stability of DNA structure at 2 uM by FRET melting assay. In kind it is nucleic-acid assay. The gist of the method: (§4)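 0.2 μM FAM/TAMRA dual-labelled oligonucleotide, prefolded in 10 mM lithium cacodylate pH 7.4, 10 mM KCl, 90 mM LiCl (95 °C 10 min, then ≥1 h cold). Ligand added and sample heated from 10 to 95 °C; donor emission at 516 nm (excitation 492 nm) normalized. Tm taken at 0.5 normalized emission; ΔTm is Tm with ligand minus Tm without ligand. Duplicate wells.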

Data set [7] deals with Quadruplex DNA. In words: Stabilization of fluorescently labelled G4-quadruplex c-KIT2 DNA (unknown origin) assessed as increase in thermal stability of DNA structure at 2 uM by FRET melting assay. In kind it is nucleic-acid assay. The gist of the method:
as §4

Data set [8] can be described thus: Solubility of the compound at pH 7.4. In kind it is physicochemical. To be noted: buffer.
Data set [9] has as its system Quadruplex DNA. Description: Binding affinity to c-Myc G4-quadruplex Pu22 DNA (unknown origin) at 0.7 equivalent by NMR titration analysis. In kind it is nucleic-acid assay. Particulars: dose 0.7 equiv. The gist of the method:
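Pu22 folded at 100 μM in 10 mM potassium phosphate pH 7.4, 35 mM KCl (95 °C 10 min, cooled overnight). 10% D2O added, giving 90 μM DNA. Compound added stepwise in increasing equivalents. 1D 1H spectra with excitation sculpting, 256 scans, 298 K, 850 MHz.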

Data set [10] deals with Quadruplex DNA. In words: Stabilization of fluorescently labelled G4-quadruplex Bom17 DNA (unknown origin) assessed as increase in thermal stability of DNA structure at 2 uM by FRET melting assay. In kind it is nucleic-acid assay. The gist of the method:
as §4

Data set [11] relates to Quadruplex DNA. In words: Stabilization of fluorescently labelled G4-quadruplex Bcl2 DNA (unknown origin) assessed as increase in thermal stability of DNA structure at 2 uM by FRET melting assay. In kind it is nucleic-acid assay. The gist of the method:
as §4

Data set [12] in a line: Stabilization of double stranded PEPu24T mut DNA (unknown origin) assessed as inhibition of Taq DNA polymerase activity by measuring reduction in full length DNA product at >4 uM pretreated for 10 mins followed by incubation with dNTPs for 15 mins by PAGE analysis. Particulars: time 25.0 min. The gist of the method: as §3
Data set [13] relates to Quadruplex DNA. In words: Stabilization of fluorescently labelled G4-quadruplex 25Ceb DNA (unknown origin) assessed as increase in thermal stability of DNA structure at 2 uM by FRET melting assay. In kind it is nucleic-acid assay. The gist of the method:
as §4

Another data set deals with dsDNA. In words: Binding affinity to 5'-Cy5-labelled double stranded DNA ds26 (unknown origin) by microscale thermophoresis analysis. Format: nucleic-acid assay. The gist of the method:
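Cy5-labelled DNA held at 25 nM, folded in 10 mM phosphate, 100 mM KCl, pH 7.4 (95 °C 5 min, cooled to room temperature). Ligand in 16 1:3 dilutions in 10 mM phosphate pH 7.4, 100 mM KCl, 0.05% Tween20. Capillary fluorescence read at 20% LED power; change in fluorescence versus ligand concentration fitted by nonlinear equation for binding constant.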
A general note: MST reads how a fluorescent partner responds to local heating, with and without ligand.

For data set [14], the system named is Quadruplex DNA. In words: Stabilization of G4-quadruplex PEPu24T DNA (unknown origin) assessed as inhibition of Taq DNA polymerase activity by measuring reduction in full length DNA product at 0.24 uM pretreated for 10 mins followed by incubation with dNTPs for 15 mins by PAGE analysis. In kind it is nucleic-acid assay. To be noted: time 25.0 min. The gist of the method: as §2

For data set [15], the system named is Quadruplex DNA. In words: Stabilization of G4-quadruplex DNA in human HeLa cells assessed as increase in BG4-positive cell nuclei at 1 to 2 uM incubated for 24 hrs by immunofluorescence microscopy. Format: functional, cell-based. Particulars: dose 1-2 µM. The gist of the method:
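HeLa cells (60,000 on coverslips) treated 24 h. Cells fixed in 2% paraformaldehyde, permeabilized in 0.1% Triton X-100, blocked in 2% milk. Stained with BG4–FLAG (1/3000), rabbit anti-FLAG, then Alexa594 anti-rabbit, each 1 h at 37 °C; nuclei stained with DAPI. BG4 foci per nucleus counted, 90–166 cells per condition. Welch-corrected t tests on ln-transformed data; mean ± 2SD shown.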

The subject of data set [16] is Quadruplex DNA. In words: Stabilization of fluorescently labelled c-Myc G4-quadruplex Pu22 DNA (unknown origin) assessed as increase in thermal stability of DNA structure at 2 uM in presence of double stranded competitor DNA ds26 by FRET melting assay. In kind it is nucleic-acid assay. The gist of the method: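 Competition melting: 0.2 μM labelled Pu22 in 10 mM lithium cacodylate pH 7.4, 2 mM KCl, 98 mM LiCl, with ligand plus 0–100 equivalents of ds26 duplex competitor. Heated 10–95 °C; FAM emission normalized. Tm taken at 0.5 normalized emission; ΔTm is Tm with ligand minus Tm without ligand. SD of at least six independent experiments.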

For data set [17], the system named is Quadruplex DNA. Description: Stabilization of fluorescently labelled G4-quadruplex Tba DNA (unknown origin) assessed as increase in thermal stability of DNA structure at 2 uM by FRET melting assay. In kind it is nucleic-acid assay. The gist of the method:
as §4

In data set [18] the test system is Quadruplex DNA. In words: Binding affinity to c-Myc G4-quadruplex Pu22 DNA (unknown origin) assessed as change in entropy by isothermal titration calorimetry. Format: nucleic-acid assay. The gist of the method: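 Reverse titration: cell holds 20 μM ligand, syringe 120 μM prefolded G4 DNA, 20 injections in 10 mM potassium phosphate, 100 mM KCl, pH 7.4, at 19 °C. First injection 0.5 μL, then 2 μL, 120 s spacing, 1000 rpm, high-feedback mode. Data fitted to one-site binding model.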

For data set [19], the system named is Quadruplex DNA. In words: Stabilization of fluorescently labelled c-Myc G4-quadruplex Pu22 DNA (unknown origin) assessed as increase in thermal stability of DNA structure at 40 equiv. by FRET melting assay. Format: nucleic-acid assay. The gist of the method: as §1
Data set [20] concerns Quadruplex DNA. Description: Stabilization of G4-quadruplex PEPu24T DNA (unknown origin) assessed as inhibition of Taq DNA polymerase activity by measuring full length DNA product at 0.24 uM pretreated for 10 mins followed by incubation with dNTPs for 15 mins by PAGE analysis. Format: nucleic-acid assay. More on the design: scale not given: the % may be the effect or the level left. Particulars: time 25.0 min. The gist of the method: as §2

Results on 14 compounds are retold here after ChEMBL document CHEMBL5385911, “Exploring the Dispersion and Electrostatic Components in Arene-Arene Interactions between Ligands and G4 DNA to Develop G4-Ligands” (J Med Chem, 2024).

≈ marks a conversion by molar mass, not a printed value. Calls of active or inactive are those of the source. The calls are words filed in the database; no cut-off is given here.

Consider `Cc1cc(NCCCN(C)C)nc(Nc2nc3ccccc3nc2C)n1`, for which the result with Quadruplex DNA [1], in the data set on Quadruplex DNA [2] and in the data set on Quadruplex DNA [3] was Active. For the same compound, in data set [4], the outcome was inactive.

Turning to `Cc1cc(NCCCN(C)C)nc(Nc2cnc3ccccc3n2)n1`, the outcome with Quadruplex DNA [1] and in the data set with Quadruplex DNA [3] was Active. For the same compound, the outcome (in the data set on Quadruplex DNA [2]; in data set [4]) was inactive.

For `Cc1cc(NCCCN(C)C)nc(Nc2nc3cc(C)c(C)cc3nc2C)n1`, the outcome with Quadruplex DNA [1], in the data set on Quadruplex DNA [2] and in the data set on Quadruplex DNA [3] was Active. Besides, the result in data set [4] was inactive.

For `Cc1cc(C)c2nc(Nc3nc(C)cc(NCCCN(C)C)n3)nc(C)c2c1`, the inhibition was determined as 50% with Quadruplex DNA [5] and 100% with Quadruplex DNA [14]. Further, the result in the data set on Quadruplex DNA [6], with Quadruplex DNA [7], in the data set with Quadruplex DNA [1], in the data set on Quadruplex DNA [9], with Quadruplex DNA [10] and in the data set with Quadruplex DNA [11] was Active. Moreover, the outcome (in data set [12]; in the data set with Quadruplex DNA [13]; with Quadruplex DNA [15]; with Quadruplex DNA [16]) was Active. In addition, the solubility in [8] was 858 µM (≈ 326 µg/mL). Further, the outcome with dsDNA and in the data set on Quadruplex DNA [17] was inactive. For the same compound, the -TdeltaS in the data set on Quadruplex DNA [18] worked out at 1.85 kcal/mol.

On to `Cc1cc(NCCCN(C)C)nc(Nc2nc(C)c3ccccc3n2)n1`, for which the result in the data set on Quadruplex DNA [1] and with Quadruplex DNA [19] was Active. Besides, the result in [4] was inactive.

For `Cc1cc(NCCCN(C)C)nc(Nc2nc3cc(Cl)c(Cl)cc3nc2C)n1`, the outcome in the data set on Quadruplex DNA [1], with Quadruplex DNA [2] and with Quadruplex DNA [3] was Active. Further, in data set [4], the result was inactive.

Compound `Cc1cc(NCCCN(C)C)nc(Nc2nc(C)c3cc(Cl)ccc3n2)n1` yielded a solubility in data set [8] of 858 µM (≈ 331 µg/mL). The result in the data set on Quadruplex DNA [1] and in the data set on Quadruplex DNA [19] was Active. For the same compound, the result in data set [4] was inactive.

As for `Cc1cc(C)nc(Nc2nc(C)c3ccccc3n2)n1`, the solubility in [8] was determined as 134 µM (≈ 35.6 µg/mL). The outcome in data set [4] was inactive.

As to `Cc1cc(C)nc(Nc2nc(C)c3cc(Cl)ccc3n2)n1`, the result in data set [4] was inactive.

As for `Cc1ccc2nc(Nc3nc(C)cc(NCCCN(C)C)n3)nc(C)c2c1`, in the data set with Quadruplex DNA [20], the Activity stood at 30%. In addition, the concentration in solution in data set [8] (solubility) was 858 µM (≈ 314 µg/mL). The result in the data set with Quadruplex DNA [1] and with Quadruplex DNA [19] was Active. Besides, the outcome in [4] was inactive.

`COc1ccc2nc(Nc3nc(C)cc(C)n3)nc(C)c2c1` registered a solubility in data set [8] of 134 µM (≈ 39.6 µg/mL). The outcome in [4] was inactive.

As to `Cc1cc(NCCCN(C)C)nc(Nc2ncc3ccccc3n2)n1`, the Activity with Quadruplex DNA [20] is 65%. Also, in [8], the concentration in solution (solubility) was 858 µM (≈ 290 µg/mL). In addition, the result in the data set on Quadruplex DNA [1] was Active. Further, in data set [4], the outcome was inactive.

For `Cc1ccc2nc(Nc3nc(C)cc(C)n3)nc(C)c2c1`, in data set [8], the solubility was 134 µM (≈ 37.4 µg/mL). For the same compound, in [4], the outcome was inactive.

In turn, `COc1ccc2nc(Nc3nc(C)cc(NCCCN(C)C)n3)nc(C)c2c1` yielded a solubility in [8] of 858 µM (≈ 327 µg/mL). For the same compound, the result in the data set with Quadruplex DNA [1] and in the data set on Quadruplex DNA [19] was Active. Moreover, the result in data set [4] was inactive.

As a reminder, the inhibition is the drop in the measured response relative to a control, in per cent. In general, solubility refers to how much of the substance goes into solution per volume.
